# Source: PubChem (several laboratories)
# Only some compounds are listed: those with a hit (about 2.6% of all), similar ones and a draw of the others.
# SMARCA2 act – SMARCA2 function activation, primary screen; MG213 cells, MMTV-luciferase reporter, dexamethasone, overnight; activation, % at 9.1 µM; 370,000 compounds, 1% hits; in the data active = activation above about 7.8%;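 also: 0% = vehicle wells and 100% = reference activator wells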
# esBAF inh – blocks esBAF chromatin remodeling in mouse ES cells | reporter increase, % at 12.5 µM | Bmi1-luciferase knock-in reporter, 24 h; 100% = twice the neutral-well signal | AID 602393 | 350,000 compounds, 2% hits; in the data active = activation above about 40%;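 also: 0% = median of the plate's neutral control wells and 100% = double that signal; a rise in the Bmi1 reporter signal indicates esBAF inhibition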
# ASAP1 GAP inh – inhibitors of human ASAP1 ArfGAP activity | Q9ULH1 | ASAP1-stimulated ARF1 GTP hydrolysis, GDP FP detection | inhibition, % at 16.5 µM | 360,000 compounds, 0.19% hits; in the data active = inhibition above about 25%;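 also: 0% = vehicle with enzyme and substrate and 100% = no enzyme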
# Target sequence (Q9ULH1 325-724 limits assumed): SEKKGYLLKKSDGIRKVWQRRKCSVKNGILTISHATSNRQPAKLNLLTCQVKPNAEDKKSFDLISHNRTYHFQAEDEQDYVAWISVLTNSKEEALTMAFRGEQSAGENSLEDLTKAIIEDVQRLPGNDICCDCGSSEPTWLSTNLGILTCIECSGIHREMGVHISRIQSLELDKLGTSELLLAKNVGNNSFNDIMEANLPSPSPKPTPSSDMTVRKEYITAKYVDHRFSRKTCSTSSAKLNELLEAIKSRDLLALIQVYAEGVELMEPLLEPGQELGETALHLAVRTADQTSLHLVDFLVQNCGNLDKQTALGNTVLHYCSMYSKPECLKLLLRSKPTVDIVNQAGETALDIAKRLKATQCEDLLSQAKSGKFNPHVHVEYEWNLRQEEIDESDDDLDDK
# ARFGAP1 inhibitor – rat ARFGAP1 inhibition; Q62848; 360,000 compounds, 0.26% hits; AID 651572; Arfgap1-stimulated ARF1 GTP hydrolysis, GDP FP detection; inhibition, % at 16.5 µM;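 active = inhibition above a per-plate limit, mean inhibition of low control wells plus 3 SD, cut at about 25% in these data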;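 also: 0% = DMSO wells with enzyme and 100% = wells lacking Arfgap1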
# Target sequence (Q62848 1-136 limits assumed): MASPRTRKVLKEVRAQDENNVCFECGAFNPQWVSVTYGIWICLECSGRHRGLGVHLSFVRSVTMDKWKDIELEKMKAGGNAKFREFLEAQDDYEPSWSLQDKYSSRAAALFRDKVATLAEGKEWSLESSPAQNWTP
#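 Material – truncated rat Arfgap1 GAP domain · Buffer or medium – HEPES-based buffer, pH 7.5 · Reagent – human ARF1(Δ1-17)-GTP substrate · Dosing – 16.5 µM single point, 1.26% DMSO · Schedule – GTP hydrolysis reaction 2 h at 25 °C · Technique – GDP detection by fluorescence polarization · Benchmarks – No-Arfgap1 wells (100%) versus DMSO full-reaction wells (0%) · Repeats – single replicate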
# SMARCA2 conf – confirmation of SMARCA2 (BRM) function activators; shares compounds with SMARCA2 act; MG213 cells, MMTV-luciferase with dexamethasone, luminescence, overnight; MG213 cells expressing E1A, Rb sequestered; DMSO wells 0%, reference activator 100%; activation, % at 9.1 µM; 3,500 compounds, 30% hits; AID 652260;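 active = activation above its plate's cutoff, the mean activation of tested wells plus 3 SD, cut at about 7.9% in these data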
# VP16 Luc act – activates GAL4-VP16 luciferase, flagging SMARCA2 activator hits | shares compounds with SMARCA2 act | HEK293 GAL4-VP16 pG5luc reporter, luciferase luminescence; scaled: DMSO wells 0%, SAHA wells 100% | activation, % at 9.1 µM | 3,500 compounds, 41% hits | AID 686939;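 active = activation above the solvent-only control well mean plus 3 SD, averaged across control plates, cut at about 5.2% in these data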
# * = called active by the depositor; ? = inconclusive; . = not tested or not shown.
SMILES,SMARCA2 act,esBAF inh,ASAP1 GAP inh,ARFGAP1 inhibitor,SMARCA2 conf,VP16 Luc act
CCCC#Cc1ccc2c(c1)O[C@@H](CN(C)Cc1ccncc1)[C@@H](C)CN([C@H](C)CO)S2(=O)=O,.,-6.1,.,.,.,.
O=C(N/N=C/c1ccco1)Nc1ccccc1,10.5*,8.9,-0.1,-1.8,3.0,14.1*
O=C(CNc1cccc(Cl)c1)c1ccc(Br)cc1,8.9*,11.3,-5.3,3.0,9.8*,-0.6
CCCC#Cc1cnc2c(c1)C(=O)N([C@@H](C)CO)C[C@H](C)[C@@H](CN(C)C(=O)C1CCC1)O2,.,-5.8,.,.,.,.
COCCCn1c(=O)/c(=C\c2ccccc2OC(C)C)s/c1=C(/C#N)C(=O)Nc1ccc(C(=O)O)cc1,1.1,-1.1,-1.6,-4.6,.,.
Cc1cc(=O)n2[nH]c(-c3ccc(F)cc3)cc2n1,6.0,.,-13.9,-5.2,.,.
CN1CCSc2ccc(C(=O)Nc3cc(F)ccc3F)cc21,11.0*,12.7,0.4,-1.0,3.0,12.2*
Nc1c(C(=O)Nc2ccc(F)cc2)sc(=S)n1-c1ccccc1F,8.4*,53.9*,5.3,13.5,0.9,3.4
CCCCNc1ncnc2c1cnn2-c1ccc(Cl)cc1,10.5*,23.8,-0.8,4.4,4.7,9.8*
C[C@H]1CN([C@@H](C)CO)C(=O)c2c(c3ccccc3n2C)-c2ccccc2CO[C@H]1CN(C)C(=O)[C@H]1CCCN1C,.,6.9,.,.,.,.
CN1CCCC1(C)C(=O)Nc1ccc(-n2cccc2)cc1 (stereo not drawn),8.2*,23.1,-7.5,-6.5,4.4,3.5
COc1ccc(-c2nn(-c3ccccc3)cc2/C=N/Nc2cccc(C(=O)O)c2)cc1,9.1*,47.3*,-4.2,-2.5,-3.0,2.5
O=C(Nc1ccc(Nc2ccccc2)cc1)c1cccc(F)c1,9.0*,?,3.2,-8.5,5.6,6.7*
Cc1oc2c(c1C(=O)O)C(=O)c1ccccc1C2=O,-3.4,-14.9,-2.5,-1.6,.,.
COc1ccc(/C=N/NC(=O)CCCOc2ccc(Cl)cc2Cl)cc1[N+](=O)[O-],3.0,2.4,2.3,24.5,.,.
CN1CCN(c2ccc(-c3cc(NC=O)c4ncc(-c5ccc(F)cc5)n4c3)cc2)CC1,10.5*,-1.2,4.8,-2.2,14.4*,11.7*
CC(=O)c1ccc(NC(=O)N2CCc3ccccc3C2)cc1,2.5,.,-21.4,4.3,.,.
CN(CCc1ccccc1)C(=O)c1cc2ccccn2n1,8.2*,.,.,.,5.1,6.0*
CCOC(=O)c1ccc(-n2ncc(C(=O)OCC)c2N)cc1,2.2,21.2,-10.8,-0.9,.,.
CN(C)S(=O)(=O)Oc1ccc(C(=O)Nc2ccc([N+](=O)[O-])cc2)cc1,-2.5,2.7,5.1,4.8,.,.
CN1C(=O)c2cc(NC(=O)c3cscn3)ccc2OC[C@H]2O[C@@H](CC(=O)N3CCOCC3)CC[C@@H]21,.,-7.4,.,.,.,.
CC(=O)Nc1ccc(S(=O)(=O)NNC(=O)c2ccc(C)cc2)cc1,-3.5,-3.1,-8.8,-5.9,.,.
Cn1c(=O)cc(Nc2ccccc2)[nH]c1=O,-1.4,-5.8,-6.8,-9.0,.,.
NC(=O)c1oc2ccccc2c1NC(=O)c1ccc(F)cc1,-1.7,5.3,-1.7,5.3,.,.
O=C(NC1C(=O)NNC1c1ccccc1)c1ccc(F)cc1 (stereo not drawn),0.2,18.8,10.1,-0.1,.,.
SMILES,SMARCA2 act,esBAF inh,ASAP1 GAP inh,ARFGAP1 inhibitor,SMARCA2 conf,VP16 Luc act
Cn1c(N)c(C(=O)Nc2ccc3ccccc3c2)sc1=S,10.3*,38.9,1.7,-4.4,4.2,12.0*
O=C(N/N=C/C(Br)=C\c1ccccc1)c1cccs1,18.2*,.,1.0,-5.2,6.7,11.0*
O=C1Cc2c([nH]c3ccc([N+](=O)[O-])cc23)-c2ccccc2N1,12.6*,.,-5.8,0.6,11.2*,-2.1
CO[C@H]1CN(C)C(=O)c2cc(NC(=O)c3cnccn3)ccc2OC[C@@H](C)N(C)C[C@@H]1C,.,0.1,.,.,.,.
CC(=NO)c1ccc2c(c1)Cc1cc([N+](=O)[O-])ccc1-2,11.6*,.,0.7,-17.9,7.8,4.9
S=C(NCc1cccnc1)Nc1ccc(Cl)c(Cl)c1,-5.7,7.8,16.0,14.1,.,.
Cc1csc(SCC(=O)Nc2nc(-c3ccccc3)cs2)n1,0.2,14.6,2.8,-3.3,.,.
CCN1CCc2c(sc(NC(=S)NC(=O)c3ccco3)c2C(N)=O)C1,9.8*,.,3.7,6.2,0.2,3.4
COC(=O)c1ccc(OC(=O)CS(=O)c2ccccc2[N+](=O)[O-])cc1 (stereo not drawn),3.1,.,4.9,2.4,.,.
C=CCn1c(SCC(=O)Nc2ccc(-c3nc4ccc(C)cc4s3)cc2)nnc1-c1ccncc1,8.9*,35.1,10.8,-4.7,4.6,9.2*
C(=NN=C(NN=Cc1cccs1)NN=Cc1cccs1)c1cccs1,12.1*,27.4,-3.7,-8.9,-1.9,5.1
CCc1ccc(OCC(=O)NNC(=O)CNC(=O)c2ccc(Br)o2)cc1,0.0,-1.8,3.6,1.0,.,.
COC(=O)c1cccc(NC(=O)Cn2cnc3ccccc3c2=O)c1,12.8*,10.2,-3.0,-1.5,-5.0,-2.6
C[C@H](CO)N1C[C@H](C)[C@H](CN(C)C(=O)C2CCC2)Oc2ncc(C#Cc3cccc(F)c3)cc2C1=O,.,0.5,.,.,.,.
O=S(=O)(NNc1ccc(Cl)nn1)c1ccc(F)cc1,8.4*,.,-6.6,5.8,1.4,1.1
O=C(NCc1ccc(C(F)(F)F)cc1)C1CC(c2ccc(C(F)(F)F)cc2)=NO1 (stereo not drawn),-0.9,-10.9,1.6,9.1,.,.
O=C(NC1CCCC1)[C@H]1[C@H](CO)[C@H]2Cn3c(ccc(C4=CCCC4)c3=O)[C@@H]1N2CC1CC1,.,-3.2,.,.,.,.
COC(=O)CC1C(=O)NCCN1C(=O)c1ccc([N+](=O)[O-])cc1 (stereo not drawn),10.0*,-6.3,9.9,-2.8,4.6,0.1
C[C@H](CO)N1C[C@H](C)[C@@H](CN(C)Cc2ccc3c(c2)OCO3)Oc2ccc(NC(=O)Nc3ccc4c(c3)OCO4)cc2C1=O,.,2.2,.,.,.,.
CCC(=O)N1[C@H](CO)[C@H](c2ccc(-c3ccc(F)cc3)cc2)[C@H]1CNC(C)=O,.,5.3,.,.,.,.
COc1cc(OC)c(C(=O)O/N=C(\N)c2ccccn2)cc1OC,0.5,11.1,5.0,-1.3,.,.
CC(C)NC(=O)Nc1ccc2c(c1)C(=O)N([C@@H](C)CO)C[C@@H](C)[C@@H](CN(C)CC1CC1)OCCCC[C@@H](C)O2,.,-2.0,.,.,.,.
C=COCCNC(=O)Nc1ccc(Cl)c(Cl)c1,8.2*,-1.4,17.5,-2.2,0.8,2.1
COc1ccc(C2=NN(C(=O)c3ccco3)C(c3cccs3)C2)cc1OC (stereo not drawn),11.6*,15.6,0.6,9.0,18.2*,4.5
CN1C(=O)c2cc(NC(=O)c3ccc(F)cc3)ccc2OC[C@@H]2O[C@@H](CC(=O)O)CC[C@H]21,.,-6.8,.,.,.,.
COC(=O)c1ccc2c(c1)C(C)(C)C(/C=C/c1ccc(OC)c(OC)c1OC)=[N+]2C,-2.2,-38.9,-4.7,7.2,.,.
